Data reported in ChEMBL document CHEMBL1155099, “Natural products in parallel synthesis: triazole libraries of nonactic acid” (2008).
Active and inactive are the calls of the source.

What was measured:
Assay type in all cases: functional, organism-based
[1] = test system: Bacillus anthracis; test: Antibacterial activity against Bacillus anthracis at 1mM by almar blue dye reduction assay
[2] = test system: Saccharomyces cerevisiae; test: Antifungal activity against Saccharomyces cerevisiae at 1 mM by almar blue dye reduction assay
In short: (§1)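 Single-point primary screen at 1 mM using Alamar Blue dye reduction as the growth read-out.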

[3] = test system: Staphylococcus aureus; test: Antibacterial activity against Staphylococcus aureus at 1 mM by almar blue dye reduction assay; in short: as §1
[4] = test system: Bacillus cereus; test: Antibacterial activity against Bacillus cereus at 1 mM by almar blue dye reduction assay; in short: as §1
[5] = test system: Escherichia coli; test: Antibacterial activity against Escherichia coli at 1 mM by almar blue dye reduction assay; in short: as §1
[6] = test system: Pseudomonas aeruginosa; test: Antibacterial activity against Pseudomonas aeruginosa at 1 mM by almar blue dye reduction assay; in short: as §1
[7] = test system: Candida albicans; test: Antifungal activity against Candida albicans at 1 mM by almar blue dye reduction assay; in short: as §1
[8] = test system: Cryptococcus neoformans; test: Antifungal activity against Cryptococcus neoformans at 1 mM by almar blue dye reduction assay; in short: as §1
[9] = test system: Bacillus subtilis; test: Antibacterial activity against Bacillus subtilis at 1 mM by almar blue dye reduction assay; in short: as §1

Measured: Activity

CCN(CC)C(=O)[C@H](C)[C@H]1CC[C@@H](C[C@@H](C)n2cc(C#CCN3CCC(c4ccccc4)CC3)nn2)O1
inactive: all assays above

C[C@H](C[C@@H]1CC[C@H]([C@@H](C)C(=O)N2CCCC2)O1)n1cc(C#Cc2ccccc2[N+](=O)[O-])nn1
inactive: all assays above

Cc1cccc(NC(=O)OCC#Cc2cn([C@H](C)CC3CCC([C@@H](C)C(=O)N4CCCC4)O3)nn2)c1 (single isomer, unassigned)
inactive: all assays above

COCCNCC#Cc1cn([C@H](C)C[C@@H]2CC[C@H]([C@@H](C)C(=O)N3CCCC3)O2)nn1
inactive: all assays above

Cc1cccc(NC(=O)OCC#Cc2cn([C@H](C)CC3CCC([C@@H](C)C(=O)NC(C)C)O3)nn2)c1 (single isomer, unassigned)
inactive: all assays above

CCN(CC)C(=O)[C@H](C)C1CCC(C[C@@H](C)n2cc(C#CCNC(=O)OCc3ccccc3)nn2)O1 (single isomer, unassigned)
inactive: all assays above

CCN(CC)C(=O)[C@H](C)[C@H]1CC[C@@H](C[C@@H](C)n2cc(C#Cc3ccccc3[N+](=O)[O-])nn2)O1
inactive: all assays above

COc1ccc(C#Cc2cn([C@H](C)C[C@@H]3CC[C@H]([C@@H](C)C(=O)N4CCN(CC5CCCO5)CC4)O3)nn2)cc1 (some centres not stated)
inactive: all assays above

CCCNC(=O)NCC#Cc1cn([C@H](C)CC2CCC([C@@H](C)C(=O)N(C)Cc3ccccc3)O2)nn1 (single isomer, unassigned)
inactive: all assays above

CCN(CC)C(=O)[C@H](C)[C@H]1CC[C@@H](C[C@@H](C)n2cc(C#CCOc3ccc(OC)cc3)nn2)O1
inactive: all assays above

CC(C)NC(=O)[C@H](C)[C@H]1CC[C@@H](C[C@@H](C)n2cc(C#Cc3cccc4ccccc34)nn2)O1
inactive: all assays above

CCCCCC#Cc1cn([C@H](C)C[C@@H]2CC[C@H]([C@@H](C)C(=O)NC(C)C)O2)nn1
inactive: all assays above

COCC#Cc1cn([C@H](C)C[C@@H]2CC[C@H]([C@@H](C)C(=O)N3CCN(CC4CCCO4)CC3)O2)nn1 (some centres not stated)
inactive: all assays above

C[C@H](C[C@@H]1CC[C@H]([C@@H](C)C(=O)N(C)Cc2ccccc2)O1)n1cc(C#CCOc2ccccc2)nn1
inactive: all assays above

CCN(CC)C(=O)[C@H](C)[C@H]1CC[C@@H](C[C@@H](C)n2cc(C#CCOc3ccc(C(F)(F)F)cc3)nn2)O1
inactive: all assays above

CCN(CC)C(=O)[C@H](C)[C@H]1CC[C@@H](C[C@@H](C)n2cc(C#CCOC)nn2)O1
inactive: all assays above

CC(C)NC(=O)[C@H](C)[C@H]1CC[C@@H](C[C@@H](C)n2cc(C#CCN3CCOCC3)nn2)O1
inactive: all assays above

CCN(CC)C(=O)[C@H](C)[C@H]1CC[C@@H](C[C@@H](C)n2cc(C#CCc3ccccc3)nn2)O1
inactive: all assays above

C[C@H](C[C@@H]1CC[C@H]([C@@H](C)C(=O)N(C)Cc2ccccc2)O1)n1cc(C#CCN2CCN(c3ccccc3)CC2)nn1
inactive: all assays above

C[C@H](C[C@@H]1CC[C@H]([C@@H](C)C(=O)N2CCCC2)O1)n1cc(C#CCC2CCCC2)nn1
inactive: all assays above

CC(C)NC(=O)[C@H](C)[C@H]1CC[C@@H](C[C@@H](C)n2cc(C#CCOc3ccccc3)nn2)O1
inactive: all assays above

C[C@H](C[C@@H]1CC[C@H]([C@@H](C)C(=O)N2CCCC2)O1)n1cc(C#CCc2ccccc2)nn1
inactive: all assays above

COc1ccc(OCC#Cc2cn([C@H](C)C[C@@H]3CC[C@H]([C@@H](C)C(=O)N4CCCC4)O3)nn2)cc1
inactive: all assays above
